Experimental data published in ChEMBL document CHEMBL3612047, “Synthesis, antiproliferative activity and possible mechanism of action of novel 2-acetamidobenzamides bearing the 2-phenoxy functionality” (Bioorg Med Chem, 2015).

Experiments:
K562 [1] = experiment: Growth inhibition of human K562 cells at 10 uM incubated for 24 hrs by trypan blue dye exclusion assay; type: functional; details: K562, 24 h, read-out: GI
In short: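 K562 cells in medium with 5% FBS at 37 °C, 5% CO₂. About 2 × 10⁵ cells/mL cultured 24 h, then compound added at 10 μM. After 24 h exposure, cells counted by hemocytometer and viability scored by trypan blue exclusion, reported as percent growth inhibition.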

[2] = Cytotoxicity against human HuDe cells incubated for 72 hrs by MTT assay; type: cell-based
In short: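 HuDe primary culture from human epidermis, seeded at 2 × 10⁴ cells/mL. Test drugs at different concentrations, or 0.1% DMSO, added 24 h after seeding, with 72 h exposure. MTT (5 mg/mL in PBS) then applied for 3 h at 37 °C. Formazan solubilized with isopropanol/triton X-100/HCl and read at 570 nm with 690 nm blank.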

K562 [3] = experiment: Selectivity index, ratio of IC50 for human HuDe cells to IC50 human K562 cells
In short: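 Index taken as the ratio of HuDe to K562 IC₅₀. For K562: about 2 × 10⁵ cells/mL, compounds added at graded concentrations, viable count by trypan blue exclusion with a hemocytometer after 24 h. For HuDe primary epidermal cells: 2 × 10⁴ cells/mL, drugs or 0.1% DMSO added 24 h after seeding, MTT read at 570 nm (690 nm blank) after 72 h.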

K562 [4] = experiment: Growth inhibition of human K562 cells incubated for 24 hrs by trypan blue dye exclusion assay; type: functional, cell-based; details: K562, 24 h
In short: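 K562 cells, about 2 × 10⁵ cells/mL, precultured 24 h, then exposed 24 h to a range of compound concentrations. Viable cells counted by hemocytometer with trypan blue exclusion to derive IC₅₀.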

[5] = Growth inhibition of human NCI60 cells assessed as cell growth level at 10 uM by NCI standard protocol based method; type: functional; design: scale not given: the % may be the effect or the level left
In short: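 NCI 60-cell-line screen (leukemia, lung, colon, melanoma, renal, ovarian, brain, breast, prostate) run to the NCI standard protocol. Single high dose of 10⁻⁵ M, read as growth percent. Mean graph midpoint is the arithmetic mean over all lines tested.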

| Structure (SMILES) | inhibition of growth at 10 µM (K562 [1]) | IC50 [2] | Ratio IC50 (K562 [3]) | IC50 (K562 [4]) | Activity [5] |
| --- | --- | --- | --- | --- | --- |
| NC(=O)c1cc(Cl)ccc1NC(=O)COc1ccc(Cl)cc1Cl | 18.8% | – | – | – | – |
| NC(=O)c1ccccc1NC(=O)COc1ccccc1 | 57.4% | 523 µM | 58.76 | 8.9 µM | – |
| COc1cc2c(c(OC)c1OC)-c1ccc(OC)c(=O)cc1[C@@H](NC(C)=O)CC2 [COLCHICINE] | 63.6% | – | – | – | – |
| Cc1ccc(OCC(=O)Nc2ccc(Cl)cc2C(N)=O)cc1 | 24.1% | – | – | – | – |
| Cc1ccc(NC(=O)COc2cccc(Cl)c2Cl)c(C(N)=O)c1 | 30.8% | – | – | – | – |
| NC(=O)c1cccc(NC(=O)COc2ccccc2)c1 | < 10% | – | – | – | – |
| Cc1ccc(NC(=O)COc2ccc(Cl)cc2Cl)c(C(N)=O)c1 | 35.4% | – | – | – | – |
| Cc1ccc(NC(=O)COc2ccccc2)c(C(N)=O)c1 | 72% | 99.3 µM | 21.13 | 4.7 µM | – |
| Cc1ccc(OCC(=O)Nc2ccc(C)cc2C(N)=O)cc1 | 30.3% | – | – | – | – |
| NC(=O)c1ccccc1NC(=O)COc1ccc(Cl)cc1Cl | < 10% | – | – | – | – |
| Cc1ccc(OCC(=O)Nc2ccccc2C(N)=O)cc1 | < 10% | – | – | – | – |
| NC(=O)c1ccccc1NC(=O)COc1cccc(Cl)c1Cl | < 10% | – | – | – | – |
| Cc1ccc(OCC(=O)Nc2ccc(I)cc2C(N)=O)cc1 | 49.8% | 356 µM | 35.57 | 10 µM | – |
| NC(=O)c1ccc(NC(=O)COc2ccccc2)cc1 | 23.7% | – | – | – | – |
| NC(=O)c1cc(I)ccc1NC(=O)COc1ccc(Cl)cc1Cl | 74.7% | 33.8 µM | 4.9 | 6.9 µM | 87.28% |
| Cc1ccccc1OCC(=O)Nc1ccc(Cl)cc1C(N)=O | 75.9% | 27.3 µM | 16.96 | 1.61 µM | – |
| COc1cc(NC(=O)COc2cccc(Cl)c2Cl)c(C(N)=O)cc1OC | 17.7% | – | – | – | – |
| COc1ccc(NC(=O)COc2ccc(C)cc2)c(C(N)=O)c1 | 48.1% | – | – | – | – |
| COc1ccc(NC(=O)COc2ccccc2C)c(C(N)=O)c1 | 40.1% | – | – | – | – |
| Cc1ccc(NC(=O)COc2ccccc2C)c(C(N)=O)c1 | 45.6% | – | – | – | – |
| Cc1ccccc1OCC(=O)Nc1ccccc1C(N)=O | 19.7% | – | – | – | – |
